Results on 14 compounds are retold here after ChEMBL document CHEMBL1146840, “Syntheses and radical scavenging activities of resveratrol derivatives” (Bioorg Med Chem Lett, 2004).

Data set [1] in a line: Free radical scavenging activity of DPPH expressed as percent polyphenol. (In general: Loss of DPPH colour is used to gauge radical scavenging.)
Data set [2] is described as follows: Free radical scavenging activity of DPPH relative to resveratrol was determined. The method, boiled down:
(§1)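 Ethanolic DPPH (1.01×10^-4 M) plus sample (1:9 by volume), 30 min at room temperature, absorbance at 518 nm, decrease versus control. Triplicate, repeated at least three times. The relative value is the IC50 of resveratrol divided by the IC50 of the test compound.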

The nature of data set [3]: Free radical scavenging activity of DPPH was determined; value taken from reference 11.
The nature of data set [4]: Free radical scavenging activity of DPPH was determined. In a few lines:
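DPPH bleaching assay: sample solution mixed 1:9 with ethanolic DPPH (1.01×10^-4 M), kept 30 min at room temperature, then A518 read and remaining DPPH calculated. Triplicate, repeated at least three times.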

A short description of data set [5]: Half life of the radiolabeled compound was determined. Format: ADME.
The nature of data set [6]: Free radical scavenging activity of DPPH w.r.t. resveratrol was determined. In a few lines:
as §1

Take `COc1ccc(/C=C/c2cc(OC)cc(OC)c2Br)cc1`: in data set [1], the Activity was 26.6%.

`Oc1cc(O)cc(/C=C/c2ccc(O)c(O)c2)c1` [PICEATANNOL] displayed a Relative IC50 in data set [2] of 2.55. In addition, the IC50 in data set [3] came out at 29 µM.

`COc1cc(/C=C/c2ccc(O)c(CCF)c2)cc(OC)c1`: the Activity in data set [1] is 50.4%. For the same compound, the midpoint of inhibition in data set [4], the IC50, lay at 69.5 µM. In data set [2], the Relative IC50 was found to be 1.77.

In data set [5], `[18FH]` [F-18] displayed a T1/2 of 1.83 h.

For the compound `Oc1cc(O)c2c(c1)O[C@H](c1ccc(O)c(O)c1)[C@H](O)C2` [(-)-EPICATECHIN], in data set [2], the Relative IC50 amounted to 4.71. In data set [3], this compound registered an IC50 of 15.7 µM.

As for `Oc1cc(O)cc(/C=C/c2ccc(O)c(CCF)c2)c1`, the Activity in data set [1] was found to be 95.6%. In addition, the IC50 in data set [4] stood at 47.4 µM. In data set [2], this compound registered a Relative IC50 of 2.6.

With `Oc1cc(O)c2c(c1)O[C@H](c1ccc(O)c(O)c1)[C@@H](O)C2` [CIANIDANOL], the Relative IC50 in data set [2] is 3.66. The compound also displayed an IC50 in data set [3] of 20.2 µM.

Consider `Oc1ccc(/C=C/c2cc(O)cc(O)c2)cc1` [RESVERATROL], for which the Activity in data set [1] worked out at 100%. The IC50 came to 123 µM in data set [4] and 74 µM in data set [3]. This compound also displayed a Relative IC50 in data set [6] of 1.

As to `OC[C@H]1O[C@@H](Oc2cc(O)cc(/C=C/c3ccc(O)cc3)c2)[C@H](O)[C@@H](O)[C@@H]1O` [PICEID], the Relative IC50 in data set [2] is 0.37. In data set [3], this compound gave an IC50 of 200 µM.

`Oc1ccc(/C=C/c2cc(O)cc(O)c2Br)cc1` had an Activity in data set [1] of 85.8%. The IC50 in data set [4] worked out at 35.9 µM. For the same compound, the Relative IC50 in data set [2] is 3.43.

With `Oc1ccc(/C=C/c2cc(O)c(I)c(O)c2)cc1`, in data set [1], the Activity stood at 72%. The half-inhibitory concentration (IC50) in data set [4] stood at 70.6 µM. Also, in data set [2], the Relative IC50 came out at 1.75.

Consider `OC[C@H]1O[C@@H](Oc2cc(O)cc(/C=C/c3ccc(O)c(O)c3)c2)[C@H](O)[C@@H](O)[C@@H]1O`, for which the Relative IC50 in data set [2] was 2.42. The compound also came in with an IC50 in data set [3] of 30.6 µM.

Compound `Oc1cc(O)cc(/C=C/c2ccc(O)c(Br)c2)c1` had an Activity in data set [1] of 98%. Further, the IC50 in data set [4] was 51.2 µM. Besides, in data set [2], the Relative IC50 is 2.41.

In data set [1], `Oc1cc(O)cc(/C=C/c2ccc(O)c(I)c2)c1` had an Activity of 88%. Moreover, in data set [4], it took 73.4 µM to reach half-maximal inhibition (IC50). The compound further came in with a Relative IC50 in data set [2] of 1.68.

The IC50 is the point on the concentration scale where inhibition reaches its midpoint. Low readings indicate higher potency, high ones lower potency.
